Compound activity as filed in PubChem.
Compounds with a hit are over-represented: about 2.6% of the library has one in this group of screens.
Rce1 inhib = yeast Rce1p protease inhibitors, primary screen, biochemical, fluorescence, cell-free homogeneous | 290,000 tested, 0.27% active | yeast membranes, quenched prenylated peptide cleavage fluorescence | AID 2563, 2010 | calls only | CAAX prenyl protease 2 (Saccharomyces cerevisiae (strain ATCC 204508 / S288c)), Q03530;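 active = fall in fluorescence gain of 50% or more versus controls, with final raw signal at or below 3038400; inconclusive = same 50% fall but final raw signal above 3038400; inactive = fall in fluorescence gain under 50%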;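 also: plate controls were neutral control wells for no effect and wells lacking membranes for full effect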
Target sequence (Q03530 whole entry, looked up): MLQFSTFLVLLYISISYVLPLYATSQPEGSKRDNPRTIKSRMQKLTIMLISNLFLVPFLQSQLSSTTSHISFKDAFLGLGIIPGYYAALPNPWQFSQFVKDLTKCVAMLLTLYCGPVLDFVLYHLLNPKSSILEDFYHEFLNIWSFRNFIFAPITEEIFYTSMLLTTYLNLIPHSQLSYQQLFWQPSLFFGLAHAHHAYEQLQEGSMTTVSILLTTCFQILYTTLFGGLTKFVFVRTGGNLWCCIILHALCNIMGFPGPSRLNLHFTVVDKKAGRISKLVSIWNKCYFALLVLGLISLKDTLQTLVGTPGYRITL
TAAR1 ag = human TAAR1 agonists, primary screen, Fluo-8 calcium fluorescence, CHO RD-HGA16 cells. vehicle wells 0%, saturating PEA agonist 100%. activation, % at 3 µM. 360,000 tested, 0.99% active. AID 624467, 2012. Trace amine-associated receptor 1 (Homo sapiens), Q96RJ0;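 active = activation above the mean activation of all test compounds in the run plus 3 SD, cut at about 38% in these data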
Target sequence (Q96RJ0 whole entry, looked up): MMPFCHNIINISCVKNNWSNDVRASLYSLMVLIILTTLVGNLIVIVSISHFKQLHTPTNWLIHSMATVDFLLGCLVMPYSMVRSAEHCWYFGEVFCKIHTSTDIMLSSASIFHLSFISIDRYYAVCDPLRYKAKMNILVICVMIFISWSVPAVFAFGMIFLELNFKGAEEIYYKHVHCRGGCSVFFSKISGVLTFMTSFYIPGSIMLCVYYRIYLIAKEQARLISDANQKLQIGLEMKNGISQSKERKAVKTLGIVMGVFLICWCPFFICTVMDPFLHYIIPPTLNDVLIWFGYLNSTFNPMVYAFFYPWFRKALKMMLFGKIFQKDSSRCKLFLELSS
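Test system: RD-HGA16 (CHO) cells co-expressing Gα16 and hTAAR1; dosing: one-point dosing at 3 µM (nominal); timing: 17-24 h seeding, 75 min 37 °C dye, 30 min RT; signal: kinetic Fluo-8 calcium fluorescence; read-out basis: % activation relative to PEA EC100 response; controls: DMSO and PEA EC100; replicates: n 1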
TAAR1 antagonist = human TAAR1 antagonists, primary screen, Fluo-8 calcium fluorescence, CHO RD-HGA16 cells. inhibition, % at 3 µM. 360,000 tested, 1.5% active. antagonist. Trace amine-associated receptor 1 (Homo sapiens), Q96RJ0;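 active = inhibition above a per-plate cutoff, the mean inhibition of test compounds on that plate plus 3 SD, cut at about 49% in these data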;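 also: 0% = DMSO plus EC80 beta-PEA response and 100% = DMSO alone without agonist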
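Test system: RD-HGA16 CHO cells with stable hTAAR1 and Gα16 / Probe or stimulus: EC80 β-phenethylamine stimulus / Times: seeding 17-24 h prior, 75-min 37 °C, 30-min RT dye loading / Detection: Fluo-8 calcium-sensitive fluorescence / Read-out basis: % inhibition scaled between DMSO and EC80 PEA controls / Repeats: singlicate, one well per test compound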
VLA-4 inh = inhibition in human VLA-4 binding assay, primary screen, VLA-4 allosteric modulator project, MLPCN library, flow cytometry, VLA-4 expressing cells | Integrin alpha-4 (Homo sapiens), P13612 | 330,000 tested, 0.2% active | ligand binding flow cytometry | AID 2557, 2010 | inhibition, % (about 7 µM as worked out from the volumes in the protocol); in the data active = inhibition above about 50%
Platelet DG rel = inhibitors of platelet dense granule secretion, primary screen, cell-based, MLPCN, human platelets; inhibition, %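 (compounds screened at 7.5 µM in platelet-rich plasma)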; human platelet-rich plasma, SFLLRN dense granule ATP release, luminescence; 300,000 tested, 0.22% active;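 active = mean replicate score, as percent of positive control, at or above 50; inconclusive = mean below 50 but at least one replicate at or above 50; inactive = mean and every replicate below 50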
* = called active by the depositor; i = inactive; ? = inconclusive; . = no result shown; + = active, no number.

SMILES	Rce1 inhib	TAAR1 ag	TAAR1 antagonist	VLA-4 inh	Platelet DG rel
CCOC(=O)c1c(C)nc2sc(C(=O)Nc3ccc(C(C)=O)cc3)c(N)c2c1-c1ccc(OC)cc1	i	3.4	55.4*	-10.5	4.2
CC(C)(C)n1nnnc1C(c1ccccc1)N1CCN(c2ncccn2)CC1 (centres undefined)	.	2.1	12.8	.	.
CC1CC(=O)NN=C1c1ccc(NCCO)c([N+](=O)[O-])c1 (centres undefined)	i	6.5	-0.5	0.9	88.5*
O=C(O)c1cc2c(ccc3ccccc32)oc1=O	+	1.5	11.4	-5.3	0.8
Cc1ccc(Nc2nc(NCCO)nc3c2cnn3C)cc1Cl	i	38.2*	4.4	-2.6	6.0
CS(=O)(=O)c1ccc(Nc2nc(C(N)Cc3ccc(Cl)cc3)cs2)cc1 (centres undefined)	.	17.9	9.5	.	.
Nc1cc([N+](=O)[O-])ccc1Nc1ccc(O)cc1	i	10.7	56.6*	11.3	16.5
Cc1ccccc1NC(=S)NCCc1ccccn1	i	60.2*	-1.9	3.5	-10.5
COc1ccc(C(=O)NCC(c2ccco2)N2CCc3ccccc3C2)cc1 (centres undefined)	i	39.5*	6.1	-19.2	-4.1
COc1ccccc1N1CCN(C(=O)C2CCN(C(=O)c3cccc(Cl)c3)CC2)CC1	i	-2.4	-2.3	-2.9	-6.7
CCCNC(=O)COc1ccc(S(=O)(=O)Nc2ccc(C)cc2)cc1	i	39.6*	-24.0	0.5	3.5
Cc1noc(C)c1CSCC(=O)Oc1ccc(N(C)S(=O)(=O)c2ccc(Cl)cc2)cc1	i	5.2	53.4*	4.4	0.6
CCN(CC)c1ccc2c(c1)OC(N)=C(C#N)C2c1cccnc1 (centres undefined)	i	63.6*	-6.6	i	-6.9
C[C@@H]1CN([C@@H](C)CO)C(=O)CCCn2cc(nn2)CO[C@H]1CN(C)C(=O)Nc1ccnc(N2CCOCC2)c1	.	2.6	-27.9	.	.
COc1ccc(OC)c(C2CC(=O)Nc3c2c(=O)[nH]c2ncnn32)c1 (centres undefined)	i	0.7	-11.1	-26.4	12.3
CC1(C(=O)NS(=O)(=O)C2CC2)CCCN(C(=O)c2c(F)cccc2F)C1 (centres undefined)	.	0.3	-13.5	.	.
COc1ccc(NC(=O)N(C)C[C@H]2Oc3c(NC(=O)Nc4ccc(C(F)(F)F)cc4)cccc3C(=O)N([C@H](C)CO)C[C@@H]2C)cc1	.	30.9	72.9*	-7.5	.
COc1ccccc1N(CC(=O)NC1CCCC1)C(=O)CNC(=O)c1cccs1	i	-1.0	3.4	4.2	2.2
O=C(Nc1ccccc1)Nc1ccc(S(=O)(=O)N2CCCCC2)cc1	i	50.1*	18.8	16.1	0.2
Cc1cc2oc(C(=O)N3CCN(Cc4ccccc4)CC3)c(C)c2cc1C	i	2.4	-22.4	19.4	0.3
CCN(C)C1CN(Cc2cn(Cc3ccc(OC)cc3)nn2)S(=O)(=O)C1 (centres undefined)	.	3.8	16.2	.	.
Cc1ccccc1OCCC(=O)OCC(=O)c1c(N)n(CC(C)C)c(=O)n(C)c1=O	i	9.4	29.4	5.3	4.9
CCCCCCN1CCN(C2CN(Cc3ccc(F)cc3)S(=O)(=O)C2)CC1 (centres undefined)	.	-0.3	-1.9	.	.
CCOC(=O)c1sc(N=NC2=C(O)CC(C)(C)CC2=O)c(C(=O)OCC)c1C	i	0.3	-24.3	-7.3	59.5*
O=C(CSc1ccc(-c2ccc3c(c2)OCO3)nn1)Nc1nccs1	i	2.2	9.7	20.8	1.4
SMILES	Rce1 inhib	TAAR1 ag	TAAR1 antagonist	VLA-4 inh	Platelet DG rel
O=C(Cn1ncc2c1-c1ccccc1OC2)N(Cc1ccco1)C1CCCCC1	i	-0.8	-14.8	0.2	0.1
Cc1ccc(O)c(-c2cc(-c3ccccc3[N+](=O)[O-])[nH]n2)c1	i	8.8	56.9*	-9.3	21.1
COC(=O)C1=C(C)N(CCc2ccc(OC)cc2)C(=O)C1	i	16.2	51.8*	7.0	24.8
COc1ccc(NC(=O)C(C)N=C2NS(=O)(=O)c3ccccc32)cc1S(N)(=O)=O (centres undefined)	.	0.2	-4.5	24.9	.
O=[N+]([O-])c1ccc(Nc2nccc(Cl)n2)cc1	i	3.1	-20.7	1.9	12.8
CC1CCCCN1S(=O)(=O)c1ccc(N(C(=O)c2cnccn2)C(C(=O)NC2CCCCC2)c2cccs2)cc1 (centres undefined)	i	0.7	-21.0	-7.4	-2.0
C[C@@H]1CN([C@H](C)CO)S(=O)(=O)c2ccc(Br)cc2O[C@H]1CN(C)C(=O)Cc1ccccn1	.	6.0	1.7	.	.
S=C(NCCc1ccccc1)Nc1cccc2cnccc12	i	51.5*	5.6	0.7	7.4
CC(C)(C)c1ccccc1NC(=O)COC(=O)CN1C(=O)NC2(CCCC2)C1=O	i	0.5	1.2	7.1	-0.8
CCc1nc2ccc(C(=O)NCCCn3ccnc3)cn2c1N(C)Cc1ccc(OC)cc1	.	2.1	-2.6	.	.
CS(=O)(=O)N1CCN(c2ccccc2NC(=S)NC(=O)c2ccccc2[N+](=O)[O-])CC1	.	31.0	53.9*	-3.1	-2.1
COc1ccc(-c2[nH]ncc2CN(CCO)Cc2cccs2)c(F)c1	i	1.2	-4.0	5.0	-5.2
COc1cc(/C=C/C(=O)c2ccc(C)c([N+](=O)[O-])c2)cc(OC)c1O	i	44.7*	14.1	2.7	21.8
Nc1ccccc1Oc1ccc2ccccc2c1	+	9.6	-3.3	-1.6	-4.1
C[C@H](NC(=O)C[C@@H]1C[C@@H]2c3cc(NC(=O)C4CCC4)ccc3O[C@@H]2[C@@H](CO)O1)c1ccccc1	.	3.3	3.9	.	.
O=C(COC(=O)c1ccccc1Nc1ccc(SC(F)F)cc1)NC1CC1	i	1.8	17.6	-1.6	0.2
Cc1cccc2sc(N3CCN(C(=O)C4COc5ccccc5O4)CC3)nc12 (centres undefined)	i	49.9*	42.4	-6.9	6.0
N#C/C=C/N1CCN(C(=O)c2ccco2)CC1	.	41.2*	-33.7	1.2	.
COc1ccc(OC)c(N/C=C/C(=O)c2ccccc2)c1	i	1.1	-6.2	7.4	83.2*
Cc1ccc(-c2nc(CN3CCCCC3)cc(CN3CCCCC3)c2O)cc1	+	5.0	-3.9	3.7	-6.6
CN(C)C(CNC(=O)c1cc(S(=O)(=O)N(C)c2ccc(F)cc2)ccc1Cl)c1cccs1 (centres undefined)	.	2.6	8.2	.	.
O=C(O)CC1(CC(=O)Nc2ccccc2Br)CCCC1	i	-0.4	5.3	-3.1	-1.4
COc1cccc(C(C)(O)c2nc(-c3csc4ccccc34)cs2)c1 (centres undefined)	.	-1.0	24.4	.	.
Cc1ccsc1C(=O)OCC(=O)NCCNC(=O)COC(=O)c1sccc1C	i	1.8	-9.2	0.3	.
COC(=O)c1ccc(OCC2c3cc(OC)c(OC)cc3CCN2C(=O)c2ccco2)cc1 (centres undefined)	i	15.0	61.4*	0.1	1.6
CSCCC(c1nnnn1C1CCCCC1)N1CCN(C/C=C/c2ccccc2)CC1 (centres undefined)	.	0.6	-31.3	.	.
